Assay results reported in ChEMBL document CHEMBL4334446, “Evaluating the effects of fluorine on biological properties and metabolic stability of some antitubulin 3-substituted 7-phenyl-pyrroloquinolinones” (Eur J Med Chem, 2019).

What was measured:
[1] = Metabolic stability in human liver microsomes assessed as parent compound decline at 10 uM incubated for 60 mins in absence of NADPH by HPLC analysis; format: ADME, Microsome; conditions: read-out: Drug degradation
How it was run: (§1)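 Compound (10 µM) was incubated 0 or 60 min at 37 °C with pooled HLMs (1 mg/mL), with or without 1 mM NADPH, or in buffer only (0.1 M KH2PO4 pH 7.4). Reactions were stopped with ice-cold acetonitrile. Remaining parent was measured by HPLC-fluorescence relative to 0 min; mean ± SD, n = 3.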

HeLa = experiment: Growth inhibition of human HeLa cells incubated for 72 hrs by MTT assay; format: functional
MCF7 = experiment: Growth inhibition of human MCF7 cells incubated for 72 hrs by MTT assay; format: functional; conditions: MCF7, 72 h
[2] = Metabolic stability in human liver microsomes assessed as parent compound decline at 10 uM incubated for 60 mins in presence of NADPH by HPLC analysis; format: ADME, Microsome; conditions: read-out: Drug degradation; how it was run: as §1
HT-29 = experiment: Growth inhibition of human HT-29 cells incubated for 72 hrs by MTT assay; format: functional; conditions: HT-29, 72 h
[3] = Growth inhibition of human PBL cells incubated for 72 hrs by MTT assay; format: cell-based; conditions: PBL cells (peripheral blood lymphocytes)
How it was run: (§2)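 PBL from healthy donors were isolated on a Lymphoprep gradient, held overnight in RPMI-1640 with 10% FBS, and the non-adherent cells resuspended at 5 × 10^5 cells/mL. Proliferating cultures got 2.5 µg/mL PHA; resting cultures got none. Compound was added at several concentrations for 72 h and viability read by MTT. GI50 reported as mean ± SEM of three experiments.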

CCRF-CEM = experiment: Growth inhibition of human CEM cells incubated for 72 hrs by MTT assay; format: functional
How it was run: (§3)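 Leukemia lines were grown in RPMI-1640; the CEM^Vbl-100 medium also contained 100 ng/mL vinblastine. Cells were seeded at 8 × 10³ per well and left 18 h at 37 °C, 5% CO2. Medium was then replaced with fresh medium holding graded compound concentrations (DMSO stocks), in triplicate, for 72 h. Viability was read by MTT, and GI50 = concentration inhibiting proliferation 50%.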

[4] = Selectivity ratio of GI50 for PHA-stimulated human PBL cells to GI50 for human CEM cells incubated for 72 hrs by MTT assay
How it was run: (§4)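 Leukemia cells (CEM, DND-41, Jurkat) were grown in RPMI-1640 at 8×10³ cells/well and left 18 h. Donor PBL were gradient-separated, held overnight, and non-adherent cells set at 5×10^5 cells/mL with 2.5 µg/mL PHA. Both were exposed 72 h at 37 °C to graded compound concentrations, read by MTT. The ratio is PBL GI50 over leukemia GI50.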

[5] = Growth inhibition of PHA-stimulated human PBL cells incubated for 72 hrs by MTT assay; format: cell-based; conditions: PHA-stimulated PBL cells (peripheral blood lymphocytes); how it was run: as §2
[6] = Selectivity ratio of GI50 for human PBL cells to GI50 for human Jurkat cells incubated for 72 hrs by MTT assay
How it was run: as §4, with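 “overnight in RPMI-1640/10% FBS,” for “overnight,”, “without PHA (resting).” for “with 2.5 µg/mL PHA.”, “h” for “h at 37 °C”, “graded” for “graded compound”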

[7] = Growth inhibition of multidrug-resistant human CEM/VBL100 cells incubated for 72 hrs by MTT assay; format: functional; conditions: CEM/VBL100, 72 h; how it was run: as §3
[8] = Selectivity ratio of GI50 for human PBL cells to GI50 for human DND41 cells incubated for 72 hrs by MTT assay
How it was run: as §4, with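 “overnight in RPMI-1640/10% FBS,” for “overnight,”, “without PHA (resting).” for “with 2.5 µg/mL PHA.”, “h” for “h at 37 °C”, “graded” for “graded compound”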

Jurkat = experiment: Growth inhibition of human Jurkat cells incubated for 72 hrs by MTT assay; format: functional; how it was run: as §3
[9] = Selectivity ratio of GI50 for human PBL cells to GI50 for human CEM cells incubated for 72 hrs by MTT assay; format: functional
How it was run: as §4, with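 “overnight in RPMI-1640/10% FBS,” for “overnight,”, “without PHA (resting).” for “with 2.5 µg/mL PHA.”, “h” for “h at 37 °C”, “graded” for “graded compound”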

RS4-11 = experiment: Growth inhibition of human RS4:11 cells incubated for 72 hrs by MTT assay; format: functional; conditions: RS4-11, 72 h; how it was run: as §3
[10] = Selectivity ratio of GI50 for PHA-stimulated human PBL cells to GI50 for human Jurkat cells incubated for 72 hrs by MTT assay; how it was run: as §4
[11] = Selectivity ratio of GI50 for PHA-stimulated human PBL cells to GI50 for human DND41 cells incubated for 72 hrs by MTT assay; how it was run: as §4
HL-60 = experiment: Growth inhibition of human HL60 cells incubated for 72 hrs by MTT assay; format: functional; conditions: HL-60, 72 h; how it was run: as §3
MDA-MB-468 = experiment: Growth inhibition of human MDA-MB-468 cells incubated for 72 hrs by MTT assay; format: functional; conditions: MDA-MB-468, 72 h
A2058 = experiment: Growth inhibition of human A2058 cells incubated for 72 hrs by MTT assay; format: functional; conditions: A2058, 72 h
[12] = Growth inhibition of human DND41 cells incubated for 72 hrs by MTT assay; format: functional; conditions: DND41, 72 h; how it was run: as §3
A-375 = experiment: Growth inhibition of human A375 cells incubated for 72 hrs by MTT assay; format: functional; conditions: A-375, 72 h
MDA-MB-231 = experiment: Growth inhibition of human MDA-MB-231 cells incubated for 72 hrs by MTT assay; format: functional; conditions: MDA-MB-231, 72 h
Tubulin = Tubulin (Bos taurus, UniProt Q6B856+Q862L2+Q862F3); experiment: Inhibition of bovine brain tubulin polymerization preincubated for 15 mins followed by GTP addition and measured for 20 mins by turbidimetry-based spectrophotometric method
How it was run: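 Bovine brain tubulin (10 µM) was preincubated with varying compound concentrations in 0.8 M monosodium glutamate, pH 6.6, for 15 min at 30 °C, then cooled to 0 °C. GTP was added to 0.4 mM final and the mix warmed to 30 °C. Turbidity was followed at 350 nm. IC50 = concentration inhibiting extent of assembly 50% after 20 min.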

Tubulin (Bos taurus) = Tubulin (Bos taurus) (UniProt Q6B856+Q862L2+Q862F3); experiment: Inhibition of [3H]colchicine binding to bovine brain tubulin at 5 uM relative to control
How it was run: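 Bovine brain tubulin at 1 µM was incubated with 5 µM [3H]colchicine and the test compound at 5 µM. Inhibition of colchicine binding was measured relative to a control.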

metabolised at 1 h, 10 µM [1] | GI50 (HeLa) | GI50 (MCF7) | metabolised at 1 h, 10 µM [2] | GI50 (HT-29) | GI50 (Jurkat) | GI50 (RS4-11) | GI50 (HL-60) | GI50 (MDA-MB-468) | GI50 (A-375) | GI50 (MDA-MB-231) | SMILES | GI50 (A2058) | GI50 [12] | other results
20% | 0.2 nM | 0.2 nM | 20% | 0.1 nM | 16 nM | 0.3 nM | 2 nM |  |  |  | O=C(c1ccccc1)n1ccc2c3c(=O)cc(-c4ccccc4)[nH]c3ccc21 |  |  | GI50 at 72 h [3]: > 100000 nM; GI50 (CCRF-CEM): 2.5 nM; RatioGI50 [4]: 10000 - 30000; GI50 at 72 h [5]: 2700 nM; RatioGI50 [6]: 10000 - 30000; GI50 [7]: 3.1 nM; RatioGI50 [8]: 10000 - 30000; RatioGI50 [9]: 10000 - 30000; RatioGI50 [10]: 10000 - 30000; RatioGI50 [11]: 10000 - 30000
 | 501 nM | 3460 nM |  | 216 nM | 324 nM | 697 nM | 2310 nM | 1320 nM | 2550 nM | 5590 nM | O=C(Oc1cc(-c2ccccc2)nc2ccc3[nH]ccc3c12)c1ccccc1F | 1490 nM | 2420 nM | 
20% | 9.3 nM | 1080 nM | 20% | 26.6 nM | 53.7 nM | 120 nM | 276 nM | 70 nM | 332 nM | 3030 nM | O=C(c1ccccc1F)n1ccc2c3c(=O)cc(-c4ccccc4)[nH]c3ccc21 | 322 nM | 240 nM | IC50 (Tubulin): 1300 nM; inhibition (Tubulin (Bos taurus)): 34%
